Experimental data: the RNAGym collection of RNA variant scans (doi:10.1126/science.aae0568)
Variants at the floor of the assay were thinned out.

B1: tRNA (parent)
chain: GUUCCGUUGGCGUAAUGGUAACGCGUCUCCCUCCUAAGGAGAAGACUGCGGGUUCGAGUCCCGUACGGAACG

Variants of: B1
Assay: yeast fitness relative to wild type (ratio to wild type); higher = fitter; tRNA-Arg(CCU), competitive growth, 37 C, YPD
How it was run: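 Variants of the tRNA-Arg(CCU) gene, chemically synthesised with a 3% per-site mutation rate at 69 sites, were placed at the native genomic locus in Saccharomyces cerevisiae. The pooled strains were competed in YPD at 37°C for 24 hours in six parallel replicates. Gene amplicons from the start population and from each end population were read by 100-nucleotide paired-end sequencing. Darwinian fitness relative to wild type came from changes in genotype frequencies; genotypes needed ≥ 100 starting reads, and estimates < 0.5 were set to 0.5.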

With G25A A40C C46U A69C as the variant, how does the yeast fitness read?
The yeast fitness was 0.764.

For C24U A45U, which yeast fitness is on record?
Its yeast fitness is 0.919.

With C24U C29U C49U G51U as the variant, how does the yeast fitness read?
Its yeast fitness is no more than 0.5.

Which yeast fitness does the source give for C24U C46A U64C here?
Its yeast fitness is 0.973.

For C24U A43U U47G U53C, which yeast fitness is on record?
Its yeast fitness is no more than 0.5.

With C24U C30U C31G as the variant, how does the yeast fitness read?
The yeast fitness was 0.623.

With C24U G52A as the variant, how does the yeast fitness read?
Its yeast fitness is 0.871.

With C24U C30U G58C A70G as the variant, how does the yeast fitness read?
The yeast fitness was no more than 0.5.

With C24U U59A C66U as the variant, how does the yeast fitness read?
Its yeast fitness is 0.565.

With C24U U32C A43U as the variant, how does the yeast fitness read?
The yeast fitness was 0.768.

With C24U C55G C61G as the variant, how does the yeast fitness read?
The yeast fitness was no more than 0.5.

For C24U C27U A40G G44A G50C, which yeast fitness is on record?
Its yeast fitness is no more than 0.5.

With C24U C29G C60U C66U as the variant, how does the yeast fitness read?
The yeast fitness was no more than 0.5.

With G25A C30U C60G as the variant, how does the yeast fitness read?
Its yeast fitness is 0.541.

With C24U G38C C62G as the variant, how does the yeast fitness read?
Its yeast fitness is 0.623.

With G25A A40U C61U as the variant, how does the yeast fitness read?
The yeast fitness was 0.669.

For C24U C55G C66A, which yeast fitness is on record?
The yeast fitness was no more than 0.5.

Which yeast fitness does the source give for G25A A40C A70U here?
Its yeast fitness is 0.625.

Which yeast fitness does the source give for C24U U32C A36U A37G U54A here?
The yeast fitness was no more than 0.5.

With C24U G41A as the variant, how does the yeast fitness read?
The yeast fitness was 0.926.

Which yeast fitness does the source give for C24U U59A U64C here?
The yeast fitness was no more than 0.5.

For C24U G25A C30U G50A G68C, which yeast fitness is on record?
The yeast fitness was no more than 0.5.

With C24U A45U C55U G67U as the variant, how does the yeast fitness read?
Its yeast fitness is no more than 0.5.

For G25A A43U, which yeast fitness is on record?
Its yeast fitness is 0.842.

For G25A A43C, which yeast fitness is on record?
The yeast fitness was 0.975.

Which yeast fitness does the source give for G25A A43G here?
Its yeast fitness is 0.949.

Which yeast fitness does the source give for C24U U47C G48A C62G A69U here?
Its yeast fitness is no more than 0.5.

For C24U C33G C34U C62U, which yeast fitness is on record?
The yeast fitness was no more than 0.5.

With C24U C66U A69C as the variant, how does the yeast fitness read?
Its yeast fitness is 0.568.

With C24U C31G G50A U64C as the variant, how does the yeast fitness read?
The yeast fitness was no more than 0.5.

For C24U U32G G56A, which yeast fitness is on record?
The yeast fitness was 0.53.

Which yeast fitness does the source give for C24U C46G C49A C61U here?
The yeast fitness was no more than 0.5.

Which yeast fitness does the source give for C24U U47C G67C here?
The yeast fitness was 0.688.

For G25A C29A A43C A57C, which yeast fitness is on record?
Its yeast fitness is no more than 0.5.

For C24U C49G G56C, which yeast fitness is on record?
The yeast fitness was no more than 0.5.

Which yeast fitness does the source give for C24U C29G G38C A42C here?
The yeast fitness was no more than 0.5.

Which yeast fitness does the source give for C24U U53A C66U here?
Its yeast fitness is 0.55.

Which yeast fitness does the source give for C24U C34G A57U C61G here?
Its yeast fitness is no more than 0.5.

With C24U C49U U64A as the variant, how does the yeast fitness read?
Its yeast fitness is no more than 0.5.

With C24U G48U as the variant, how does the yeast fitness read?
The yeast fitness was 0.783.

With C24U C29G as the variant, how does the yeast fitness read?
The yeast fitness was 0.674.

With C24U U26A G68A as the variant, how does the yeast fitness read?
Its yeast fitness is 0.604.

With G25A A43G C49U as the variant, how does the yeast fitness read?
Its yeast fitness is 0.94.

For C24U A45U G58A A65G, which yeast fitness is on record?
The yeast fitness was 0.794.

Which yeast fitness does the source give for C24U G51A here?
The yeast fitness was 0.675.

With C24U G48A C62G A69U as the variant, how does the yeast fitness read?
The yeast fitness was 0.606.

Which yeast fitness does the source give for C24U C33U C46U C49A C62U A69U here?
Its yeast fitness is no more than 0.5.

With C24U C31A A43C G58C U64G as the variant, how does the yeast fitness read?
Its yeast fitness is no more than 0.5.

For G25A A37C C62U, which yeast fitness is on record?
Its yeast fitness is 0.924.

For G25A A45G A65G, which yeast fitness is on record?
The yeast fitness was 0.823.

Which yeast fitness does the source give for C24U U59A C62A here?
Its yeast fitness is no more than 0.5.

For C24U U47C C62U, which yeast fitness is on record?
Its yeast fitness is 0.803.

Which yeast fitness does the source give for G25A C27G C60A A70U here?
Its yeast fitness is no more than 0.5.

Which yeast fitness does the source give for C24U C60G A65U here?
The yeast fitness was no more than 0.5.

With C24U U35A A69U as the variant, how does the yeast fitness read?
The yeast fitness was 0.513.

For C24U C31A C33A C34U C46A, which yeast fitness is on record?
Its yeast fitness is no more than 0.5.

Which yeast fitness does the source give for G25A C29G A45C C46G here?
The yeast fitness was no more than 0.5.

With C24U C33U G48A C61U as the variant, how does the yeast fitness read?
Its yeast fitness is no more than 0.5.

For C24U U26G U35A C62A, which yeast fitness is on record?
Its yeast fitness is no more than 0.5.

With C24U A57C G68U as the variant, how does the yeast fitness read?
The yeast fitness was no more than 0.5.

For C24U G63U, which yeast fitness is on record?
Its yeast fitness is 0.627.

Which yeast fitness does the source give for C24U U32G here?
The yeast fitness was 0.584.

Which yeast fitness does the source give for C24U U32C here?
Its yeast fitness is 0.991.

Which yeast fitness does the source give for C24U U32A here?
The yeast fitness was 0.784.

For C24U G56C A57G, which yeast fitness is on record?
The yeast fitness was no more than 0.5.

For G25A A37U A40C G67A, which yeast fitness is on record?
The yeast fitness was no more than 0.5.

With C24U C60G C66G as the variant, how does the yeast fitness read?
The yeast fitness was no more than 0.5.

For C24U C31U A42G, which yeast fitness is on record?
The yeast fitness was 0.574.

Which yeast fitness does the source give for G25A A36G here?
The yeast fitness was 0.962.

For C24U C33G U53C C55U A70G, which yeast fitness is on record?
Its yeast fitness is no more than 0.5.

With G25A C29U A45U as the variant, how does the yeast fitness read?
Its yeast fitness is 0.69.

With G25A A42U A43C G44A C49A C55G as the variant, how does the yeast fitness read?
Its yeast fitness is no more than 0.5.

With C24U U47A C61A as the variant, how does the yeast fitness read?
Its yeast fitness is no more than 0.5.

With C24U C29U C31G as the variant, how does the yeast fitness read?
Its yeast fitness is 0.806.

With C24U A65U A69C as the variant, how does the yeast fitness read?
The yeast fitness was 0.564.

For C24U C31G C33U U59A C62U, which yeast fitness is on record?
The yeast fitness was no more than 0.5.

For G25A C29U A57U C62A A69G, which yeast fitness is on record?
Its yeast fitness is no more than 0.5.

Which yeast fitness does the source give for C24U U59A C62A A69C here?
Its yeast fitness is 0.552.

For C24U C29U C30A, which yeast fitness is on record?
The yeast fitness was 0.706.

With C24U C30A C55U as the variant, how does the yeast fitness read?
The yeast fitness was no more than 0.5.

With C24U A69C as the variant, how does the yeast fitness read?
The yeast fitness was 0.887.

With C24U A69U as the variant, how does the yeast fitness read?
The yeast fitness was 0.99.

For G25A C27A, which yeast fitness is on record?
The yeast fitness was 1.11.
